Organism: Bos taurus
Test: Inhibition of bovine PDE4 using [3H]cAMP as substrate at 10 uM
Summary of the method: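 Enzyme was PDE4 isolated from the media layer of bovine aorta, run in the two-step activity assay at 1 μM cAMP.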

SMILES | inhibition [%]
COc1ccc(C(=O)N/N=C/c2ccc(OC)c(OC)c2)cc1 | 9.7
COc1ccc(C(=O)N/N=C/c2ccc(Cl)cc2)cc1OC | 6.4
COc1ccc(/C=N/NC(=O)c2c(C)nc3ccccn23)cc1OC | 41.5
COc1ccc(/C=N/NC(=O)c2ccccc2)cc1OC | 13.1
COc1ccc(/C=N/NC(=O)c2ccc(O)cc2)cc1OC | 13.6
COc1ccc(/C=N/NC(=O)c2ccc3c(c2)OCO3)cc1OC | 16
COc1ccc(C(=O)N/N=C/c2ccccc2)cc1OC | 5.8
COc1ccc(C(=O)N/N=C/c2ccc(O)cc2)cc1OC | 1.5
COc1ccc(/C=N/N(C)C(=O)c2c(C)nc3ccccn23)cc1OC | 45.9
COc1ccc(/C=N/N(C)C(=O)c2ccc(OC)c(OC)c2)cc1 | 45.8
COc1ccc(C(=O)N(C)/N=C/c2ccc(O)cc2)cc1OC | 27
COc1ccc(C(=O)N(C)/N=C/c2ccccc2)cc1OC | 22.8
COc1ccc(/C=N/NC(=O)c2ccc(OC)c(OC)c2)cc1OC | 10.7
COc1ccc(/C=N/NC(=O)c2ccc(OC)c(OC)c2)cc1 | 6.6
COc1ccc(/C=N/NC(=O)c2ccc(Cl)cc2)cc1OC | 7.5
COc1ccc(C(=O)N/N=C/c2c(C)nc3ccccn23)cc1OC | 7.7
COc1ccc(C(=O)N(C)/N=C/c2ccc(Cl)cc2)cc1OC | 40.4

— ChEMBL document CHEMBL2169806, “Design, synthesis, and pharmacological evaluation of N-acylhydrazones and novel conformationally constrained compounds as selective and potent orally active phosphodiesterase-4 inhibitors” (J Med Chem, 2012)
